Many of the other results were omitted from the sample, so hits are more common in it than they were.
Insulin prom act = TRM-6 insulin promoter activation. hit rate 0.81% among 130,000. AID 1296. TRM-6 cells, insulin promoter eGFP reporter, imaging; plate-scaled: unstimulated 0, stimulated control 100. activation, % at 2 µM;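 active means activation at 2 µM above a set limit, confirmed on inspection of the cell images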;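 further: share of cells whose green reporter signal exceeds an intensity cutoff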
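System: human fetal islet-derived TRM-6 cells with tamoxifen-inducible insulin promoter–eGFP reporter; input: seeding density of 1,000 cells per well; buffer or medium: Low-glucose (5.5 mM) medium with tamoxifen; incubation: compound exposure 48 h, 37 °C; measured by: high-content imaging of fixed cells with Hoechst nuclear stain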
Active calls of the source: *.

SMILES	Insulin prom act
Cc1cc(C)c(C)c(OCC(=O)N2CCOCC2)c1	-2.7
CCN1CCN(C(c2cccs2)C(C)NS(=O)(=O)c2ccccc2)CC1 (configuration not stated)	9.1
CCCCN1C(=O)C(CC(=O)NCC)SC1=Nc1ccccc1 (configuration not stated)	450.0*
Cc1ccc(Nc2ncnc3ccccc23)cc1	421.4*
CC(C)(C)NC(=O)c1ccc2c(c1)N(CC(=O)N1CCN(c3ccccc3F)CC1)C(=O)C(C)(C)O2	0.0
COc1ccc(S(=O)(=O)N2CCN(C3Cc4ccccc4C3)CC2)cc1	0.0
N#Cc1c(N2CCN(C(=O)c3ccccc3)CC2)nc(-c2ccccc2)c2c1CCCC2	79.3*
Cc1c(Cl)c([N+](=O)[O-])nn1CCCC(=O)NCCc1ccccc1	109.1
O=S(=O)(c1ccc(OCC(O)CN2CCN(c3ccccc3)CC2)cc1)N1CCOCC1 (configuration not stated)	111.1
CCN(CCO)Cc1csc2ccc(C(C)(C)C)cc12	1.6
COc1cccc(N2CCN(C3CC(=O)N(c4cccc(Cl)c4)C3=O)CC2)c1 (configuration not stated)	-3.7
CCc1nnc(NC(=O)C2(C)COC(c3ccc(OC)cc3)OC2)s1 (configuration not stated)	0.0
Cc1ccsc1/C=N/NC(=O)CNC(=O)c1ccc(S(=O)(=O)N2CCOCC2)cc1	0.0
O=C(Oc1ccc2ccccc2c1Br)N1CCCCCC1	0.0
COc1cc(/C=N/NC(=O)c2cccc([N+](=O)[O-])c2)ccc1OCc1ccccc1	44.7
COc1ccc(/C=N/NC(N)=S)cc1OC(=O)c1ccccc1	3.6
CC(=O)Nc1ccc2c(CN3C(=O)NC(C)(c4ccc(C)cc4)C3=O)cc(=O)oc2c1 (configuration not stated)	0.0
COC(=O)c1[nH]c2ccc(C)cc2c1NC(=O)Nc1ccccc1OC	0.0
C=CCNC(=O)c1ccccc1NC(=O)C1COc2ccccc2O1 (configuration not stated)	471.4*
Cn1c(SCC(=O)NCc2ccco2)nnc1-c1ccccc1	437.1*
Nn1cc(-c2ccccc2)nc1SCC(=O)Nc1ccc2c(c1)OCO2	-3.2
COc1ccc(NC(=O)CC2C(=O)N(Cc3ccccc3)C(=S)N2CCN2CCOCC2)cc1 (configuration not stated)	333.3*
CN=C(C)c1c(O)c2ccccc2oc1=O	3.2
O=C(C1CCCCC1)N(Cc1ccccc1)c1ccccn1	238.5
Cc1nnc(NC(=O)CSc2ncn(-c3ccccc3)n2)s1	0.0
SMILES	Insulin prom act
Cc1ccc(O)c(C(=O)/C=C/c2ccc3c(c2)OCCO3)c1	-7.1
C=CCc1cccc(/C=N/NC(=O)CCC(=O)Nc2ccc(C)cc2)c1O	0.0
COC(=O)CN1C(=S)N(Cc2ccccc2)C(=O)C1CC(=O)Nc1ccc(OC)cc1 (configuration not stated)	-80.0
CCCCOC(=O)N/N=C/C=C/c1ccccc1	0.0
C=C(Cl)COc1ccc2c(CCC)cc(=O)oc2c1	293.3
Cc1cccc2c1N1C(=O)c3c(C(=O)O)cccc3C1CC2C (configuration not stated)	132.6
Cc1cc(C)cc(NC(=S)NCc2ccc3c(c2)OCO3)c1	-2.3
O=C(Cn1cccc1C(=O)c1ccccc1)NCc1cccc(Cl)c1	386.7*
COc1ccccc1C(c1nnnn1CCc1ccccc1)N1CCCCCC1 (configuration not stated)	7.1
COc1cc(C(C(=O)NCc2ccccc2)N(Cc2ccco2)C(=O)c2cnccn2)cc(OC)c1OC (configuration not stated)	-4.3
COC(=O)c1[nH]c2cc(C)ccc2c1NC(=O)CN1CCCc2ccccc21	190.9*
COc1ccc(CCNC(=O)CC2SC(=NCCc3ccccc3)NC2=O)cc1OC (configuration not stated)	6.7
Cc1[nH]n2c(=O)c3c(nc2c1-c1ccccc1)CCC3	-83.3
COc1ccc(CCn2c(-c3ccco3)nc3nc4ccccc4nc32)cc1	178.6*
O=C(Nc1ccccc1CC[N+](=O)[O-])N1CCN(c2ccccc2)CC1	6.7
O=P(OCC1CC1)(c1ccccc1)c1ccccc1	3.7
O=C(CC1Sc2ccccc2NC1=O)c1ccc(Br)cc1 (configuration not stated)	7.9
O=C(CSc1ccc(-c2cccc([N+](=O)[O-])c2)nn1)NCc1ccccc1	265.7*
CCOC(=O)N1CCN(C(=O)CSc2ccc(-c3ccc(OC)cc3)nn2)CC1	2.9
Cc1cc2c(ncn2C)c(NS(=O)(=O)c2ccc(Cl)cc2)c1C	-7.7
S=C(NC1CCCCC1)N1CCN(C/C=C/c2ccccc2)CC1	-7.1
COc1ccc(-c2[nH]nc3c2C(c2ccc(OC(=O)N4CCOCC4)cc2)C(C#N)=C(N)O3)cc1 (configuration not stated)	0.0
Cc1cc(C)n(Cc2ccc(NC(=O)c3ccc(COc4ccccc4Br)cc3)cc2)n1	0.0
Cc1nnc(NC(=O)CSc2ncnc3c2cnn3-c2ccccc2C)s1	146.7*
CCCn1c2ccc(/C(C)=N\O)cc2c2cc(/C(C)=N/O)ccc21	5.3

Assay outcomes (PubChem)
